According to ChEMBL document CHEMBL4145630, “Development of Highly Potent and Selective Steroidal Inhibitors and Degraders of CDK8” (ACS Med Chem Lett, 2018):
Activity calls are given as the source filed them. The calls are words filed in the database; no cut-off is given here.

What was measured:
[1] = target: T1, Cyclin-dependent kinase 8 (Homo sapiens, UniProt P49336); test: Inhibition of CDK8 (unknown origin)
[2] = target: T1, Cyclin-dependent kinase 8; test: Inhibition of CDK8 in human HepG2 cells assessed as reduction in IFNgamma-induced STAT1 phosphorylation at S727 measured after 18 hrs by Western blot analysis; type: cell-based
[3] = target: T2, Protein cereblon/Cyclin-dependent kinase 8 (Homo sapiens) (UniProt P49336+Q96SW2); test: Induction of CRBN-mediated CDK8 degradation in human Jurkat cells up to 10 uM measured after 24 hrs by immunoblot analysis; type: cell-based
T2 sequence (P49336 whole entry, looked up): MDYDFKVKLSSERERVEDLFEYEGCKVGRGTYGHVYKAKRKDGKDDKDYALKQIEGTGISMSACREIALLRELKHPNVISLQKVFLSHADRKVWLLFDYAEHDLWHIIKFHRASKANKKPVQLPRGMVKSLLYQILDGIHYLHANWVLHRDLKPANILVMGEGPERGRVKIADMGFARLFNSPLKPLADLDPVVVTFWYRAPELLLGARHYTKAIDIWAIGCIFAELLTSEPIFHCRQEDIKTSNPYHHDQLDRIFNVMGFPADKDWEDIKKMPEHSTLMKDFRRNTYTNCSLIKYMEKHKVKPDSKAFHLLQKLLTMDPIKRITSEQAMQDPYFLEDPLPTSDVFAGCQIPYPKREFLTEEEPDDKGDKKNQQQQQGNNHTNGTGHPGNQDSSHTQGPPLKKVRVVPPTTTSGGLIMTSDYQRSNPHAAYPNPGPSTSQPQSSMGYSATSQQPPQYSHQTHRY
T2 sequence (Q96SW2 whole entry, looked up): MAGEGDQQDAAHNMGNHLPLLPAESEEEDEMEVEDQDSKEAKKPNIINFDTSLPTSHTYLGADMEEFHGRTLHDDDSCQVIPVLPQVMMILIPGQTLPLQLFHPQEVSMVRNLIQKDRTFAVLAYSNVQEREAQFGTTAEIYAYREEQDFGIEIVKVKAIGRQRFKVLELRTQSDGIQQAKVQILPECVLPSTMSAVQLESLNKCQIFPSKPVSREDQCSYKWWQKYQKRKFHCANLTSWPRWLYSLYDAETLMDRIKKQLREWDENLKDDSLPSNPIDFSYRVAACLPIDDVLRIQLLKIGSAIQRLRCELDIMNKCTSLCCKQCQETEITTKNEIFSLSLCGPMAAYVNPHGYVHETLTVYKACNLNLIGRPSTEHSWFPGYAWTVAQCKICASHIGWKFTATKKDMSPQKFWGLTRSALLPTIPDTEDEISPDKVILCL
Summary of the method: (§1)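 Jurkat cells incubated with increasing concentrations (up to 20 μM in the widest series) for 24 h; lysate CDK8 levels read by immunoblot.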

[4] = target: T2, Protein cereblon/Cyclin-dependent kinase 8 (Homo sapiens); test: Induction of CRBN-mediated CDK8 degradation in human Jurkat cells at 1 uM measured after 6 to 24 hrs by immunoblot analysis; type: cell-based
Summary of the method: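 Jurkat cells given 0.1 or 1 μM; lysates collected at 6 and 24 h and probed for CDK8 by immunoblot.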

[5] = target: T2, Protein cereblon/Cyclin-dependent kinase 8 (Homo sapiens); test: Induction of CRBN-mediated CDK8 degradation in wild-type human MOLT4 cells at 5 uM measured after 24 hrs by immunoblot analysis
Summary of the method: (§2)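 Wild-type Molt4 cells and Molt4 cells with CRISPR/Cas9 deletion of CRBN were treated with increasing concentrations for 24 h; CDK8 in lysates detected by immunoblot.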

[6] = target: T1, Cyclin-dependent kinase 8; test: Induction of CDK8 degradation in human MOLT4 cells harboring CRBN deletion mutant at 0.1 to 5 uM measured after 24 hrs by immunoblot analysis; type: cell-based; summary of the method: as §2
[7] = target: T2, Protein cereblon/Cyclin-dependent kinase 8 (Homo sapiens); test: Induction of CRBN-mediated CDK8 degradation in human Jurkat cells at 1 uM measured after 6 hrs in presence of proteasome inhibitor bortezomib by immunoblot analysis; type: cell-based
Summary of the method: (§3)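 Rescue design: Jurkat cells pretreated with bortezomib (10 μM), MLN4924, lenalidomide in excess, or an excess of a CDK8-binding analogue unable to bind CRBN, then exposed to the degrader; CDK8 levels assessed by immunoblot.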

[8] = target: T2, Protein cereblon/Cyclin-dependent kinase 8 (Homo sapiens); test: Induction of CRBN-mediated CDK8 degradation in human Jurkat cells at 1 uM measured after 6 hrs in presence of neddylation inhibitor MLN4924 by immunoblot analysis; type: cell-based; summary of the method: as §3
[9] = target: T2, Protein cereblon/Cyclin-dependent kinase 8 (Homo sapiens); test: Induction of CRBN-mediated CDK8 degradation in human Jurkat cells at 1 uM measured after 6 hrs in presence of N-((3S,17S)-17-(isoquinolin-7-yl)-10,13-dimethylhexadecahydro-1H-cyclopenta[a]phenanthren-3-yl)-Nmethyl-1-((2-(1-methyl-2,6-dioxopiperidin-3-yl)-1,3-dioxoisoindolin-4-yl)amino)-3,6,9,12-tetraoxapentadecan-15-amide by immunoblot analysis; type: cell-based; summary of the method: as §3
[10] = target: T2, Protein cereblon/Cyclin-dependent kinase 8 (Homo sapiens); test: Induction of CRBN-mediated CDK8 degradation in human Jurkat cells at 1 uM measured after 6 hrs in presence of lenalidomide by immunoblot analysis; type: cell-based; summary of the method: as §3
Jurkat = test: Effect on CDK8 mRNA levels in human Jurkat cells at 1 uM after 24 hrs by qPCR analysis; type: functional, cell-based
Summary of the method: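 Jurkat cells exposed to 1 μM or vehicle for 24 h; Cdk8 mRNA quantified by qPCR with two separate Cdk8 primer sets, normalized to Actin.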

[11] = target: T2, Protein cereblon/Cyclin-dependent kinase 8 (Homo sapiens); test: Induction of CRBN-mediated CDK8 degradation in wild-type human Jurkat cells at 1 to 10 uM measured after 24 hrs by immunoblot analysis; type: cell-based; summary of the method: as §1
[12] = target: T2, Protein cereblon/Cyclin-dependent kinase 8 (Homo sapiens); test: Induction of CRBN-mediated CDK8 degradation in wild-type human Jurkat cells at 20 uM measured after 24 hrs by immunoblot analysis; type: cell-based; summary of the method: as §1
[13] = target: Protein cereblon/Cyclin-dependent kinase 19 (Homo sapiens) (UniProt Q9BWU1+Q96SW2); test: Induction of CRBN-mediated CDK19 degradation in wild-type human Jurkat cells up to 20 uM measured after 24 hrs by immunoblot analysis; type: cell-based
Sequence of Protein cereblon/Cyclin-dependent kinase 19 (Homo sapiens) (Q96SW2 whole entry, looked up): as above
Sequence of Protein cereblon/Cyclin-dependent kinase 19 (Homo sapiens) (Q9BWU1 whole entry, looked up): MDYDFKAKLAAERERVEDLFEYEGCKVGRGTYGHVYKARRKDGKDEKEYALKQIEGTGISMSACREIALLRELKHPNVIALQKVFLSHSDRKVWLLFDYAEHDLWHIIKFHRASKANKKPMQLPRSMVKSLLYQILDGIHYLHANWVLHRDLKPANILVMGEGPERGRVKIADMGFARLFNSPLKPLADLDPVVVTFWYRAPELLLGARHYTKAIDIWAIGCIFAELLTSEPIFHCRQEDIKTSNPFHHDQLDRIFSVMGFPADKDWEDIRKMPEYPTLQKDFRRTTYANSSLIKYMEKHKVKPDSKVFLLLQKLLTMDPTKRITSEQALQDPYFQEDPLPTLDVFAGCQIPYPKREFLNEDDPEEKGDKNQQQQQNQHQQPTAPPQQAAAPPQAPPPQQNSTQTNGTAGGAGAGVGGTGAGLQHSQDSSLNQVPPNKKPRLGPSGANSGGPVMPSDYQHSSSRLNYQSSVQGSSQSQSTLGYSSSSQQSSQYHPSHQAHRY
Summary of the method: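 Jurkat cells treated for 24 h; CDK19 protein in cell lysates assessed by immunoblot.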

[14] = target: Cyclin-dependent kinase 19 (Homo sapiens, UniProt Q9BWU1); test: Induction of CDK19 degradation in human Jurkat cells up to 20 uM measured after 24 hrs by immunoblot analysis
Sequence of Cyclin-dependent kinase 19 (Q9BWU1 whole entry): as the sequence (Q9BWU1 whole entry, looked up) above

[15] = target: T2, Protein cereblon/Cyclin-dependent kinase 8 (Homo sapiens); test: Induction of CRBN-mediated CDK8 degradation in human Jurkat cells at 0.1 to 1 uM measured after 6 to 24 hrs by immunoblot analysis; type: cell-based
Summary of the method: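 Jurkat cells were treated with compound at 0.1 or 1 μM. Lysates were collected at 6 and 24 h, and CDK8 protein levels were assessed by immunoblot.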

[16] = target: T2, Protein cereblon/Cyclin-dependent kinase 8 (Homo sapiens); test: Induction of CRBN-mediated CDK8 degradation in human Jurkat cells at 0.1 to 10 uM measured after 24 hrs by immunoblot analysis; type: cell-based; summary of the method: as §1

T1 sequence (P49336 whole entry): as the sequence (P49336 whole entry, looked up) above

| SMILES | IC50 [1] [nM] | other results |
| --- | --- | --- |
| C[C@]12CC[C@H]3[C@@H](CC=C4C[C@@H](O)CC[C@@]43C)[C@@H]1CC[C@@H]2c1ccc2nc(N)ncc2c1 | 108 |  |
| CN(C)[C@@H]1CC[C@@]2(C)[C@@H](CC[C@@H]3[C@@H]2CC[C@]2(C)[C@@H](c4ccc5ccncc5c4)CC[C@@H]32)C1 | 64 |  |
| CN(C)[C@H]1C[C@@]23CC[C@@]4(O2)C(=CC[C@]2(C)C(c5ccc6ccncc6c5)=CCC24)C=C3[C@@H](O)[C@@H]1O (stereo partly specified) |  | inhibition [2]: Dose-dependent effect |
| C[C@]12CC[C@H]3[C@@H](CC=C4C[C@@H](O)CC[C@@]43C)[C@@H]1CC[C@@H]2c1ccc2[nH]ncc2c1 | > 10000 |  |
| C[C@]12CC[C@H](O)CC1=CC[C@@H]1[C@@H]2CC[C@]2(C)C(c3ccc4ccncc4c3)=CC[C@@H]12 | 164 |  |
| CN(C)[C@H]1CC[C@@]2(C)[C@@H](CC[C@@H]3[C@@H]2CC[C@]2(C)[C@@H](c4ccc5ccncc5c4)CC[C@@H]32)C1 | 24 |  |
| C[C@]12CC[C@H](O)CC1=CC[C@@H]1[C@@H]2CC[C@]2(C)C(c3ccc4[nH]ncc4c3)=CC[C@@H]12 | > 10000 |  |
| C[C@]12CC[C@H]3[C@@H](CC=C4C[C@@H](O)CC[C@@]43C)[C@@H]1CC[C@@H]2c1ccc2cn[nH]c2c1 | > 10000 |  |
| C[C@]12CC[C@H]3[C@@H](CC=C4C[C@@H](O)CC[C@@]43C)[C@@H]1CC[C@@H]2c1ccc2ccncc2c1 | 48 |  |
| C[C@]12CC[C@H]3[C@@H](CC=C4C[C@@H](O)CC[C@@]43C)[C@@H]1CC[C@@H]2c1ccc2cnncc2c1 | > 10000 |  |
| C[C@]12CC[C@H](O)CC1=CC[C@@H]1[C@@H]2CC[C@]2(C)C(c3ccc4cnccc4c3)=CC[C@@H]12 | 8240 |  |
| CN1C(=O)CCC(N2C(=O)c3cccc(NCCOCCOCCOCCOCCC(=O)N(C)[C@H]4CC[C@@]5(C)[C@@H](CC[C@@H]6[C@@H]5CC[C@]5(C)[C@@H](c7ccc8ccncc8c7)CC[C@@H]65)C4)c3C2=O)C1=O (stereo partly specified) | 443 | Activity [3]: inactive |
| C[C@]12CC[C@H]3[C@@H](CC=C4C[C@@H](O)CC[C@@]43C)[C@@H]1CC[C@@H]2c1ccc2cnccc2c1 | 6000 |  |
| CN(C(=O)CCOCCOCCOCCOCCNc1cccc2c1C(=O)N(C1CCC(=O)NC1=O)C2=O)[C@H]1CC[C@@]2(C)[C@@H](CC[C@@H]3[C@@H]2CC[C@]2(C)[C@@H](c4ccc5ccncc5c4)CC[C@@H]32)C1 (stereo partly specified) | 159 | Activity [4]: Active; Activity [5]: Active; Activity [6]: inactive; Activity [7]: inactive; Activity [8]: inactive; Activity [9]: inactive; Activity [10]: inactive; Activity (Jurkat): inactive; Activity [11]: Active; Activity [12]: inactive; Activity [13]: inactive; Activity [14]: inactive |
| C[C@]12CC[C@H](n3ccnn3)C[C@@H]1CC[C@@H]1[C@@H]2CC[C@]2(C)[C@@H](c3ccc4ccncc4c3)CC[C@@H]12 | 24 |  |
| C[C@]12CC[C@H](N3CCOCC3)C[C@@H]1CC[C@@H]1[C@@H]2CC[C@]2(C)[C@@H](c3ccc4ccncc4c3)CC[C@@H]12 | 120 |  |
| CC(=O)N(C)[C@H]1CC[C@@]2(C)[C@@H](CC[C@@H]3[C@@H]2CC[C@]2(C)[C@@H](c4ccc5ccncc5c4)CC[C@@H]32)C1 | 34 |  |
| CN(CCCCCOCCOCCNc1cccc2c1C(=O)N(C1CCC(=O)NC1=O)C2=O)[C@H]1CC[C@@]2(C)[C@@H](CC[C@@H]3[C@@H]2CC[C@]2(C)[C@@H](c4ccc5ccncc5c4)CC[C@@H]32)C1 (stereo partly specified) |  | Activity [15]: inactive |
| C[C@]12CC[C@H]3[C@@H](CC=C4C[C@@H](O)CC[C@@]43C)[C@@H]1CC[C@@H]2c1ccc2c(N)n[nH]c2c1 | 682 |  |
| C[C@]12CC[C@H](O)C[C@@H]1CC[C@@H]1[C@@H]2CC[C@]2(C)[C@@H](c3ccc4ccncc4c3)CC[C@@H]12 | 208 |  |
| C[C@]12CC[C@H](O)CC1=CC[C@@H]1[C@@H]2CC[C@]2(C)C(c3ccc4nc(N)ncc4c3)=CC[C@@H]12 | 2300 |  |
| CN(C(=O)CCOCCOCCNc1cccc2c1C(=O)N(C1CCC(=O)NC1=O)C2=O)[C@H]1CC[C@@]2(C)[C@@H](CC[C@@H]3[C@@H]2CC[C@]2(C)[C@@H](c4ccc5ccncc5c4)CC[C@@H]32)C1 (stereo partly specified) | 192 | Activity [16]: inactive |
| C[C@]12CC[C@H](O)CC1=CC[C@@H]1[C@@H]2CC[C@]2(C)C(c3ccc4cnncc4c3)=CC[C@@H]12 | > 10000 |  |
| C[C@]12CC[C@H](O)CC1=CC[C@@H]1[C@@H]2CC[C@]2(C)C(c3ccc4c(N)n[nH]c4c3)=CC[C@@H]12 | 1520 |  |
| C[C@]12CC[C@H](O)CC1=CC[C@@H]1[C@@H]2CC[C@]2(C)C(c3ccc4cn[nH]c4c3)=CC[C@@H]12 | > 10000 |  |
| C[C@]12CC[C@H](O)C[C@@H]1CC[C@@H]1[C@@H]2CC[C@]2(C)C(c3ccc4ccncc4c3)=CC[C@@H]12 | 1010 |  |
| CN[C@H]1CC[C@@]2(C)[C@@H](CC[C@@H]3[C@@H]2CC[C@]2(C)[C@@H](c4ccc5ccncc5c4)CC[C@@H]32)C1 | 1320 |  |
